Assay results from PubChem BioAssay AID623913 (Johns Hopkins Ion Channel Center, 2012).
Calls of active or inactive are those of the source.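 How the source made its calls: active means KCNQ2 potassium channel blocked by over 30% at some tested dose, with a dose response curve fitted; inactive means no blocking at any dose, or no fitted curve.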

These compounds were tested against Potassium voltage-gated channel subfamily KQT member 2 (Rattus norvegicus) (UniProt O88943) (assay: KCNQ2 channel inhibition, SAR follow-up, selectivity assay for KCNK9 inhibitor project, cell-based, FluxOR thallium flux, concentration-response, set 4 (AID 623913)). Conditions: KCNQ2 cells, FluxOR thallium flux fluorescence.
Method in brief: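 Material – CHO cells expressing rat KCNQ2 potassium channel · Probe or stimulus – K+/Tl+ stimulus buffer (5x stock K2SO4 plus Tl2SO4) · Times – dye 90 min, compounds 20 min, room temperature · Technique – FluxOR thallium flux fluorescence, kinetic read · Controls – XE-991 as KCNQ2 inhibitor control · Replication – at least duplicate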

Potassium voltage-gated channel subfamily KQT member 2 (Rattus norvegicus), sequence (O88943 whole entry, looked up): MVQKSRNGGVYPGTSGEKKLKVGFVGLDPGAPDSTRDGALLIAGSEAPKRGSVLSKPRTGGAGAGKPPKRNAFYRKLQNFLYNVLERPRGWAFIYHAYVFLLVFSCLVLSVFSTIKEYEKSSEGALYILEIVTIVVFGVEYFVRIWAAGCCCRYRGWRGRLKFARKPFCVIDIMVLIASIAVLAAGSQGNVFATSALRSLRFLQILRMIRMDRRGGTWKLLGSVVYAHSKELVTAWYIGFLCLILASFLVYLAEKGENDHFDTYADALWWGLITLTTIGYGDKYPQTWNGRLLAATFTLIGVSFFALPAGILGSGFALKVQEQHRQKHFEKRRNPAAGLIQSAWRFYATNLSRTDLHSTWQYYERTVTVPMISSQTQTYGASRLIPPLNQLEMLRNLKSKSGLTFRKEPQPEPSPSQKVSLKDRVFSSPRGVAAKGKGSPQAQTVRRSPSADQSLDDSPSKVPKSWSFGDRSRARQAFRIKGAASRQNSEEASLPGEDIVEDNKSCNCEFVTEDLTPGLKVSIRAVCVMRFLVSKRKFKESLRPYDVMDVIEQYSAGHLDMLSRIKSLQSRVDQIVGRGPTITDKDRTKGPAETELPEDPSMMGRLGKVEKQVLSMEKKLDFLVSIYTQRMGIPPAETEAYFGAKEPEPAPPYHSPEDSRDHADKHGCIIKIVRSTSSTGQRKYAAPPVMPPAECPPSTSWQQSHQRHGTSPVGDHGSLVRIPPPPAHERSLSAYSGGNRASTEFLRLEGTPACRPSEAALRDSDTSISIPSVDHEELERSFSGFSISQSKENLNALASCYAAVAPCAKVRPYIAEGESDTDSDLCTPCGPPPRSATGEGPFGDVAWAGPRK

Row | IC50 | Structure (SMILES)
1 | 11.1 µM | COc1ccc(C(=O)CCSc2nnc(-c3ccco3)n2C(C)C2CC3CCC2C3)cc1OC (stereo not given)

Same assay, conditions: KCNQ2 cells, FluxOR thallium flux fluorescence; at 30 µM (top of the series)

Row | thallium flux ratio, lower = inhibition | Structure (SMILES)
2 | inactive | CCCC(=O)C1CCN(c2ncnc3c2CN(C(=O)c2ccc(-c4ccccc4)cc2)CC3)CC1
3 | inactive | C[C@H](C1CCCCC1)n1c(-c2ccsc2)n[nH]c1=S
4 | inactive | CC(C1CC2CCC1C2)n1c(SCCc2cccc(O)c2)nnc1-c1ccco1 (stereo not given)
5 | inactive | CC(C1CC2CCC1C2)n1c(SCCc2ccccn2)nnc1-c1ccco1 (stereo not given)
6 | inactive | C[C@H]([C@@H]1CC2CC[C@H]1C2)n1c(-c2ccsc2)n[nH]c1=S
7 | inactive | CC(C1C[C@H]2CCC1C2)n1c(-c2ccsc2)n[nH]c1=S (stereo not given in full)
8 | inactive | CC(C1CC2CCC1C2)n1c(N)nnc1-c1ccco1 (stereo not given)
9 | inactive | COc1cccc(-c2n[nH]c(=S)n2[C@H](C)C2CCCCC2)c1
10 | inactive | COc1ccc(CSc2nnc(-c3ccco3)n2C(C)C2CC3CCC2C3)cc1OC (stereo not given)
11 | inactive | C[C@H](C1CCCCC1)n1c(-c2ccccc2F)n[nH]c1=S
12 | inactive | CC([C@@H]1CC2CC[C@H]1C2)n1c(-c2ccsc2)n[nH]c1=S (stereo not given in full)
13 | inactive | COc1cccc(-c2nnc(SSc3nnc(-c4cccc(OC)c4)n3C(C)C3CC4CCC3C4)n2C(C)C2CC3CCC2C3)c1 (stereo not given)
14 | inactive | COc1cccc(CCSc2nnc(-c3ccco3)n2C(C)C2CC3CCC2C3)c1 (stereo not given)
15 | inactive | COc1ccc(NC(=O)CSc2nnc(-c3ccco3)n2C(C)C2CC3CCC2C3)cc1OC (stereo not given)
16 | inactive | CC(C1CCN(C)CC1)n1c(-c2ccco2)n[nH]c1=S (stereo not given)
17 | inactive | C[C@H]([C@@H]1CC2CC[C@H]1C2)n1c(-c2ccco2)n[nH]c1=S
18 | inactive | C[C@H]([C@@H]1CC2CC[C@H]1C2)n1c(-c2ccccc2F)n[nH]c1=S
19 | inactive | COc1ccc(CC(=O)NCc2ccccc2-c2ccccc2C(=O)NCc2ccc(F)cc2F)cc1
20 | inactive | CC(C1CC2CCC1C2)n1c(SCCN2CCOCC2)nnc1-c1ccco1 (stereo not given)
21 | inactive | CC(C1CC2CCC1C2)n1c(SCC(=O)N2CCN(C)CC2)nnc1-c1ccco1 (stereo not given)
22 | inactive | CC(C1CC2CCC1C2)n1c(-c2ccco2)nn(CCc2ccncc2)c1=S (stereo not given)
23 | inactive | COc1cccc(-c2n[nH]c(=S)n2[C@H](C)[C@@H]2CC3CC[C@H]2C3)c1
24 | inactive | C[C@@H]([C@@H]1CC2CC[C@H]1C2)n1c(-c2ccco2)n[nH]c1=S
25 | inactive | C[C@@H]([C@@H]1CC2CC[C@H]1C2)n1c(-c2ccsc2)n[nH]c1=S
